Results as given in ChEMBL document CHEMBL4396943, “The tetrahydroxanthone-dimer phomoxanthone A is a strong inducer of apoptosis in cisplatin-resistant solid cancer cells” (Bioorg Med Chem, 2019).
Calls of active or inactive are those of the source. The calls are words filed in the database; no cut-off is given here.

What was measured:
A2780 [1] = experiment: Effect on ROS generation in human A2780 cells at 316 nM incubated for 18 hrs by H2DCFDA staining based flow cytometry; format: functional, cell-based
Outline: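 Cells plated in 24-well plates (about 150,000/well) overnight, then exposed 18 h. Washed and moved to phenol red-free, serum-free RPMI-1640, then loaded with 10 µM H2DCF-DA for 30 min at 37 °C in the dark. One aliquot read directly, the other after 250 µM H2O2 for 1 h at 37 °C. DCF fluorescence read by flow cytometry. Three independent experiments.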

A2780 [2] = experiment: Cell cycle arrest in human A2780 cells assessed as accumulation at G1 phase at 1 uM incubated for 24 hrs by propidium iodide staining based flow cytometry (reference value: 61.8%); format: functional
Outline: (§1)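 After 24 h exposure, cells washed in ice-cold PBS. About 2 million cells fixed in cold 70% ethanol at −20 °C for at least 24 h. Stained with 0.1% Triton X-100, 200 µg/ml RNase A and 20 µg/ml propidium iodide in PBS, 15 min at 37 °C in the dark. DNA content read by flow cytometry with doublet discrimination. Medium as untreated control, paclitaxel as G2/M control. Three independent experiments.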

J82 [3] = experiment: Induction of apoptosis in human J82 cells assessed as nuclear condensation by measuring reduced size and increased intensity of nuclei at 50 uM incubated for 24 hrs by hoechst 33342 staining based fluorescence microscopy; format: functional, cell-based
J82 [4] = experiment: Induction of apoptosis in human J82 cells assessed as depolarization of mitochondrial membrane potential at 5 to 10 uM incubated for 2 hrs by hoechst 33342 staining based fluorescence microscopy; format: functional
Outline: (§2)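 J82 cells treated 2 h with PXA, then labelled 20 min with TMRE plus Hoechst 33342. ΔΨm read by high-content fluorescence imaging. Untreated medium and 20 µM CCCP served as controls.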

A2780cisR [5] = experiment: Cell cycle arrest in human A2780cisR cells assessed as accumulation at G1 phase at 5 uM incubated for 24 hrs by propidium iodide staining based flow cytometry (reference value: 68.7%); format: functional; outline: as §1
A2780 [6] = experiment: Induction of apoptosis in human A2780 cells assessed as accumulation in subG1 phase incubated for 24 hrs by propidium iodide staining based flow cytometry; format: functional, cell-based
Outline: (§3)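 Cells plated in 24-well plates (about 100,000/well) for one day, then treated 24 h. Where used, caspase inhibitor Q-VD-OPh (20 µM) was added 1 h before. Cells lysed in hypotonic buffer (0.1% sodium citrate, 0.1% Triton X-100, 100 µg/ml propidium iodide) overnight at 4 °C in the dark. Sub-G1 fraction read by flow cytometry. Medium control, cisplatin positive control.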

A2780cisR [7] = experiment: Potency index, ratio of cisplatin IC50 to compound IC50 for antiproliferative activity in human A2780cisR cells assessed as reduction in cell viability incubated for 72 hrs by MTT assay; format: functional
Outline: (§4)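 Cells seeded in 96-well plates overnight, exposed 72 h to increasing concentrations. MTT (5 mg/ml) added for 15 min, formazan dissolved in DMSO, absorbance read at 544 nm with 690 nm background subtracted. IC50 is the concentration reducing signal by 50%. Three independent experiments in triplicate. CisR sublines made by weekly intermittent cisplatin exposure for 24–30 weeks.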

A2780cisR [8] = experiment: Antiproliferative activity against human A2780cisR cells assessed as reduction in cell viability incubated for 24 hrs by MTT assay; format: functional, cell-based
Outline: (§5)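 Cells seeded overnight in 96-well plates, then exposed to increasing concentrations (compound dissolved in DMSO, diluted in medium) for the stated time. MTT (5 mg/ml in PBS) added for 15 min, formazan dissolved in DMSO, absorbance read at 544 nm minus 690 nm background. IC50 = concentration giving 50% signal decrease. At least three independent experiments in triplicate.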

J82 [9] = experiment: Cell cycle arrest in human J82 cells assessed as accumulation at G1 phase at 5 uM incubated for 24 hrs by propidium iodide staining based flow cytometry (reference value: 69.6%); format: functional; outline: as §1
J82 [10] = experiment: Induction of apoptosis in cisplatin resistant human J82 cells assessed as depolarization of mitochondrial membrane potential incubated for 2 hrs by TMRE staining based flow cytometry; format: functional, cell-based
Outline: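 Cells seeded overnight; medium switched to FBS-free just before treatment to avoid TMRE ester cleavage. Exposure 1 h, 2 h or 24 h, then TMRE staining for 20 min. Cells trypsinized, centrifuged at 4 °C and read by flow cytometry. Medium as negative control, 20 µM CCCP as positive control. […]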

A2780 [11] = experiment: Antiproliferative activity against human A2780 cells assessed as reduction in cell viability incubated for 24 hrs by MTT assay; format: functional, cell-based; conditions: A2780, 24 h; outline: as §5
A2780cisR [12] = experiment: Induction of apoptosis in human A2780cisR cells assessed as depolarization of mitochondrial membrane potential at 1 uM by TMRE staining based flow cytometry; format: functional, cell-based; conditions: TDE = time-dependent effect
Outline: (§6)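 Cells seeded overnight; complete medium swapped for FBS-free medium just before treatment to avoid TMRE ester cleavage. Exposure to PXA for 1 h, 2 h or 24 h. TMRE staining 20 min, cells collected by trypsinisation, ΔΨm read by flow cytometry. Medium served as negative control, 20 µM CCCP as positive control. Mean ± SEM reported.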

J82 [13] = experiment: Potency index, ratio of cisplatin IC50 to compound IC50 for antiproliferative activity in cisplatin resistant human J82 cells assessed as reduction in cell viability incubated for 72 hrs by MTT assay; format: functional; outline: as §4
Homo sapiens = species on record: Homo sapiens; experiment: Ratio of IC50 for induction of mitochondrial membrane depolarization in human J82 cells to IC50 for induction of mitochondrial membrane depolarization human A2780 cells after 2 hrs by TMRE staining based flow cytometry; format: functional, cell-based; outline: as §6
J82 [14] = experiment: Induction of apoptosis in human J82 cells assessed as mitochondrial membrane potential at 1 uM incubated for 2 hrs by hoechst 33342 staining based fluorescence microscopy; format: functional, cell-based; outline: as §2
A2780 [15] = experiment: Induction of apoptosis in human A2780 cells assessed as increase in intracellular calcium level at 1 and 30 uM incubated for 30 mins by fluorimetry; format: functional, cell-based
Outline: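 Cells seeded in 96-well plates overnight, washed twice with Krebs-HEPES buffer, loaded 1 h at 37 °C in the dark with Oregon Green BAPTA-1 AM (final 3 µM) and Pluronic F-127. Buffer replaced, PXA added, fluorescence at 544 nm recorded for 30 min, with or without 1 mM extracellular Ca2+. Three experiments, mean ± SEM.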

A2780cisR [16] = experiment: Induction of apoptosis in human A2780cisR cells assessed as increase in activation of caspase 3/7 at 10 uM incubated for 24 hrs by hoechst 33342 staining based fluorescence microscopy (reference value: 0.8%); format: functional
A2780 [17] = experiment: Induction of apoptosis in human A2780 cells assessed as accumulation in subG1 phase incubated for 24 hrs by propidium iodide staining based flow cytometry (reference value: 10%); format: functional; outline: as §3
J82 [18] = experiment: Induction of apoptosis in human J82 cells assessed as depolarization of mitochondrial membrane potential incubated for 1 hr by TMRE staining based flow cytometry; format: functional, cell-based; outline: as §6
A2780cisR [19] = experiment: Induction of apoptosis in human A2780cisR cells assessed as nuclear condensation by measuring reduced size and increased intensity of nuclei at 10 uM incubated for 24 hrs by hoechst 33342 staining based fluorescence microscopy; format: functional, cell-based

In the case of CC(=O)OC[C@]12Oc3c(-c4ccc(O)c5c4O[C@@]4(COC(C)=O)C(=C(O)C[C@@H](C)[C@H]4OC(C)=O)C5=O)ccc(O)c3C(=O)C1=C(O)C[C@@H](C)[C@H]2OC(C)=O [PHOMOXANTHONE A], the Activity (A2780 [1]) is reported as “inactive”, the Activity (A2780 [2]) is reported as 63.3% and the Activity (J82 [3]) is reported as “Active”. The Activity (J82 [4]) was 100%, the Activity (A2780cisR [5]) was 83.3% and the Activity (A2780 [6]) was “Dose-dependent effect”. The “Ratio IC50” value (A2780cisR [7]) was 9, the IC50 (A2780cisR [8]; read-out: IC50) was 1.88 µM and the IC50 (A2780cisR [8]; read-out: pIC50 (converted)) was 1.86 µM. For the same compound, the Activity (J82 [9]) was 68%, the Activity (J82 [10]) was “Dose-dependent effect” and the IC50 (J82 [10]; J82, 2 h) was 2.75 µM. For the same compound, the IC50 (A2780 [11]; read-out: IC50) was 1.44 µM, the IC50 (A2780 [11]; read-out: pIC50 (converted)) was 1.45 µM and the Activity (A2780cisR [12]) was “Tde”. For the same compound, the “Ratio IC50” value (J82 [13]) was 4, the Ratio IC50 (Homo sapiens) was 3 and the Activity (J82 [14]) was “inactive”. The Activity (A2780 [15]) was “Active”, the Activity (A2780cisR [16]) was 71% and the Activity (A2780 [17]) was 70%. The Activity (J82 [18]) was “Dose-dependent effect”, the IC50 (J82 [18]; J82, 1 h) was 3.75 µM and the Activity (A2780cisR [19]) was “Active”.
